From ChEMBL document CHEMBL1154150, “Synthesis and anticonvulsant activity of some new bishydrazones derived from 3,4-dipropyloxythiophene” (Eur J Med Chem, 2009)
Calls of active or inactive are those of the source. The calls are words filed in the database; no cut-off is given here.

Tests used:
Mus musculus [1] = experiment: Anticonvulsant activity in CF1 mouse assessed as protection against maximal electroshock-induced seizures at 30 mg/kg, ip after 4 hrs; type: functional, organism-based; set-up: dose 30 mg/kg
Procedure, shortened: (§1)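 Male CF-1 albino mice (18–25 g), dosed i.p. at 30, 100 or 300 mg/kg in 0.5% methyl cellulose/water or PEG 200 (0.01 ml/g); tested at intervals after dosing; protection = abolition of hind limb tonic extensor component of MES seizure; scored as protected/tested.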

Mus musculus [2] = experiment: Neurotoxicity in CF1 mouse at 30 mg/kg, ip after 4 hrs by rotarod test; type: toxicity, organism-based; set-up: dose 30 mg/kg, route intraperitoneal; details: in vivo
Procedure, shortened: (§2)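 Rotorod neurotoxicity in male CF-1 mice (18–25 g) after i.p. compound in 0.5% methyl cellulose/water or PEG 200 at 30, 100 or 300 mg/kg; reported as number showing toxicity/number tested.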

Mus musculus [3] = experiment: Anticonvulsant activity in CF1 mouse assessed as protection against subcutaneous metrazole-induced seizures at 30 mg/kg, ip after 4 hrs; type: functional, organism-based; set-up: dose 30 mg/kg
Mus musculus [4] = experiment: Anticonvulsant activity in CF1 mouse assessed as protection against subcutaneous metrazole-induced seizures at 100 mg/kg, ip after 4 hrs; type: functional, organism-based; set-up: dose 100 mg/kg
Mus musculus [5] = experiment: Anticonvulsant activity in CF1 mouse assessed as protection against 6 Hz electric shock-induced seizures at 100 mg/kg, ip after 2 hrs; type: functional, organism-based; set-up: dose 100 mg/kg
Procedure, shortened: (§3)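 Male CF-1 albino mice (18–25 g), compound suspended in 0.5% methyl cellulose/water or PEG 200, given i.p.; four mice per time point (0.25, 0.5, 1.0, 2.0, 4 h) challenged via corneal electrodes at 6 Hz, 32 mA for 3 s, current eliciting psychomotor seizure in 97% of animals; reported as protected/tested.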

Mus musculus [6] = experiment: Anticonvulsant activity in CF1 mouse assessed as protection against maximal electroshock-induced seizures at 30 mg/kg, ip after 0.5 hrs; type: functional, organism-based; set-up: dose 30 mg/kg; procedure, shortened: as §1
Mus musculus [7] = experiment: Anticonvulsant activity in CF1 mouse assessed as protection against maximal electroshock-induced seizures at 100 mg/kg, ip after 4 hrs; type: functional, organism-based; set-up: dose 100 mg/kg; procedure, shortened: as §1
Mus musculus [8] = experiment: Anticonvulsant activity in CF1 mouse assessed as protection against subcutaneous metrazole-induced seizures at 300 mg/kg, ip after 4 hrs; type: functional, organism-based; set-up: dose 300 mg/kg
Mus musculus [9] = experiment: Neurotoxicity in CF1 mouse at 30 mg/kg, ip after 0.5 hrs by rotarod test; type: toxicity, organism-based; set-up: dose 30 mg/kg, route intraperitoneal; details: in vivo; procedure, shortened: as §2
Mus musculus [10] = experiment: Neurotoxicity in CF1 mouse at 100 mg/kg, ip after 4 hrs by rotarod test; type: toxicity, organism-based; set-up: dose 100 mg/kg, route intraperitoneal; details: in vivo; procedure, shortened: as §2
Mus musculus [11] = experiment: Anticonvulsant activity in CF1 mouse assessed as protection against subcutaneous metrazole-induced seizures at 100 mg/kg, ip after 0.5 hrs; type: functional, organism-based; set-up: dose 100 mg/kg
Mus musculus [12] = experiment: Anticonvulsant activity in CF1 mouse assessed as protection against 6 Hz electric shock-induced seizures at 100 mg/kg, ip after 4 hrs; type: functional, organism-based; set-up: dose 100 mg/kg; procedure, shortened: as §3
Mus musculus [13] = experiment: Anticonvulsant activity in CF1 mouse assessed as protection against 6 Hz electric shock-induced seizures at 100 mg/kg, ip after 0.25 hrs; type: functional, organism-based; set-up: dose 100 mg/kg; procedure, shortened: as §3
Mus musculus [14] = experiment: Anticonvulsant activity in CF1 mouse assessed as protection against subcutaneous metrazole-induced seizures at 30 mg/kg, ip after 0.5 hrs; type: functional, organism-based; set-up: dose 30 mg/kg
Mus musculus [15] = experiment: Anticonvulsant activity in CF1 mouse assessed as protection against 6 Hz electric shock-induced seizures at 100 mg/kg, ip after 0.5 hrs; type: functional, organism-based; set-up: dose 100 mg/kg; procedure, shortened: as §3
Mus musculus [16] = experiment: Neurotoxicity in CF1 mouse at 100 mg/kg, ip after 0.5 hrs by rotarod test; type: toxicity, organism-based; set-up: dose 100 mg/kg, route intraperitoneal; details: in vivo; procedure, shortened: as §2
Mus musculus [17] = experiment: Anticonvulsant activity in CF1 mouse assessed as protection against maximal electroshock-induced seizures at 300 mg/kg, ip after 0.5 hrs; type: functional, organism-based; set-up: dose 300 mg/kg; procedure, shortened: as §1
Mus musculus [18] = experiment: Neurotoxicity in CF1 mouse at 300 mg/kg, ip after 4 hrs by rotarod test; type: toxicity, organism-based; set-up: dose 300 mg/kg, route intraperitoneal; details: in vivo; procedure, shortened: as §2
Mus musculus [19] = experiment: Anticonvulsant activity in CF1 mouse assessed as protection against maximal electroshock-induced seizures at 100 mg/kg, ip after 0.5 hrs; type: functional, organism-based; set-up: dose 100 mg/kg; procedure, shortened: as §1
Mus musculus [20] = experiment: Anticonvulsant activity in CF1 mouse assessed as protection against subcutaneous metrazole-induced seizures at 300 mg/kg, ip after 0.5 hrs; type: functional, organism-based; set-up: dose 300 mg/kg
Mus musculus [21] = experiment: Neurotoxicity in CF1 mouse at 300 mg/kg, ip after 0.5 hrs by rotarod test; type: toxicity, organism-based; set-up: dose 300 mg/kg, route intraperitoneal; details: in vivo; procedure, shortened: as §2
Mus musculus [22] = experiment: Anticonvulsant activity in CF1 mouse assessed as protection against 6 Hz electric shock-induced seizures at 100 mg/kg, ip after 1 hr; type: functional, organism-based; set-up: dose 100 mg/kg; procedure, shortened: as §3
Mus musculus [23] = experiment: Anticonvulsant activity in CF1 mouse assessed as protection against maximal electroshock-induced seizures at 300 mg/kg, ip after 4 hrs; type: functional, organism-based; set-up: dose 300 mg/kg; procedure, shortened: as §1

Compound	Activity (Mus musculus [1])	Activity (Mus musculus [2])	Activity (Mus musculus [3])	Activity (Mus musculus [4])	Activity (Mus musculus [5])	Activity (Mus musculus [6])	Activity (Mus musculus [7])	Activity (Mus musculus [8])	Activity (Mus musculus [9])	Activity (Mus musculus [10])	Activity (Mus musculus [11])	Activity (Mus musculus [12])	Activity (Mus musculus [13])	Activity (Mus musculus [14])	Activity (Mus musculus [15])	Activity (Mus musculus [17])	Activity (Mus musculus [18])	Activity (Mus musculus [19])	Activity (Mus musculus [20])	Activity (Mus musculus [21])	other results
CCCOc1c(C(=O)NN=C2CCCCC2)sc(C(=O)NN=C2CCCCC2)c1OCCC	inactive	Non-toxic	inactive	inactive	inactive	inactive	inactive	inactive	Non-toxic	Non-toxic	inactive	inactive	inactive	inactive	inactive	inactive	Non-toxic	inactive	inactive	Non-toxic	Activity (Mus musculus [16]): Non-toxic; Activity (Mus musculus [22]): inactive
CCCOc1c(C(=O)NN=C(c2ccccc2)c2ccccc2)sc(C(=O)NN=C(c2ccccc2)c2ccccc2)c1OCCC	inactive	Non-toxic	inactive	inactive	inactive	inactive	inactive	inactive	Non-toxic	Non-toxic	inactive	inactive	inactive	inactive	inactive	inactive	Non-toxic	inactive	inactive	Non-toxic	Activity (Mus musculus [23]): inactive; Activity (Mus musculus [22]): inactive
CCCOc1c(C(=O)N/N=C\c2cc(OC)c(OC)c(OC)c2)sc(C(=O)N/N=C/c2cc(OC)c(OC)c(OC)c2)c1OCCC	inactive	Non-toxic	inactive	inactive		inactive	inactive	inactive	Non-toxic	Non-toxic		inactive	inactive	inactive	inactive	inactive	Non-toxic	inactive	inactive	Non-toxic	Activity (Mus musculus [23]): inactive; Activity (Mus musculus [16]): Non-toxic
CCCOc1c(C(=O)N/N=C(\c2ccccc2)c2ccc(Br)s2)sc(C(=O)N/N=C(\c2ccccc2)c2ccc(Br)s2)c1OCCC	inactive	Non-toxic	inactive	inactive	inactive	inactive	inactive	inactive	Non-toxic	Toxic	inactive	inactive	inactive	inactive	inactive	inactive	Non-toxic	inactive	inactive	Toxic	Activity (Mus musculus [23]): inactive; Activity (Mus musculus [16]): Toxic; Activity (Mus musculus [22]): inactive
